This passage reports Activity, Ratio and Kd results from ChEMBL document CHEMBL4354826, “Structure-Based Discovery of SD-36 as a Potent, Selective, and Efficacious PROTAC Degrader of STAT3 Protein” (J Med Chem, 2019).

For assay [1], the target named is Protein cereblon/Signal transducer and activator of transcription 5B (Homo sapiens) (UniProt P51692+Q96SW2). Briefly: Protac activity at CRBN/STAT5B in human MOLM16 cells assessed as degradation of STAT5B at 0.01 to 10 uM incubated for 4 hrs by Western blot analysis. The format is cell-based. Put shortly:
(§1)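 Molm-16 cells treated 4 h with test compound at 0.01–10 μM, or control compounds at 10 μM. Lysates separated by SDS–PAGE, transferred to PVDF, blocked 1 h in 5% blocker/TBST, probed for each STAT protein, and detected by chemiluminescence.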
Background: A western blot detects proteins with antibodies after separation by electrophoresis.

For assay [2], the target named is Protein cereblon/Signal transducer and activator of transcription 2 (Homo sapiens) (UniProt Q96SW2+P52630). As to the kind of experiment: Protac activity at CRBN/STAT2 in human MOLM16 cells assessed as degradation of STAT2 at 0.01 to 10 uM incubated for 4 hrs by Western blot analysis. The format is cell-based. Put shortly: as §1
Chain of Protein cereblon/Signal transducer and activator of transcription 2 (Homo sapiens) (P52630 whole entry, looked up): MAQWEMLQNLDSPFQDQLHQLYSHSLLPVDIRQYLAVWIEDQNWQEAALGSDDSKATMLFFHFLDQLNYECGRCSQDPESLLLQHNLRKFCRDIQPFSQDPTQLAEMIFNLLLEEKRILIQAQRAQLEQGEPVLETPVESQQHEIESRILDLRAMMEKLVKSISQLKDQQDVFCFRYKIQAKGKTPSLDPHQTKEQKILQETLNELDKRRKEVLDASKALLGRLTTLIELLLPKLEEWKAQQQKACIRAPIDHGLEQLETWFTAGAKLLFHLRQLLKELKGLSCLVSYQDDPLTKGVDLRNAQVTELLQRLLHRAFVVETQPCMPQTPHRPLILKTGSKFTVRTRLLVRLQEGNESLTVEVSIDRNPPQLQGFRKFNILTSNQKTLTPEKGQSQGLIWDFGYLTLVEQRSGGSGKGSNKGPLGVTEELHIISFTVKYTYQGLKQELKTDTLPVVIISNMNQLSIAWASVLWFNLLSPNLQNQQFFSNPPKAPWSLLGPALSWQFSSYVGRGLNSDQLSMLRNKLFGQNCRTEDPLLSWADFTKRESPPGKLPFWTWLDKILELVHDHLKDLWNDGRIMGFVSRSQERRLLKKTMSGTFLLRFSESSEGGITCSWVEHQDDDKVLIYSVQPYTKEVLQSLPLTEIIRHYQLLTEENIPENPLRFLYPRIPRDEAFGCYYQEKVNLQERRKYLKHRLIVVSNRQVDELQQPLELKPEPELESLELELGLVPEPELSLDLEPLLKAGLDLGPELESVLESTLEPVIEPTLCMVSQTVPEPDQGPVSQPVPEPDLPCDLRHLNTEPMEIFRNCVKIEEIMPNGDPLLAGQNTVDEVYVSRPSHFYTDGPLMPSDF
Chain of Protein cereblon/Signal transducer and activator of transcription 2 (Homo sapiens) (Q96SW2 whole entry, looked up): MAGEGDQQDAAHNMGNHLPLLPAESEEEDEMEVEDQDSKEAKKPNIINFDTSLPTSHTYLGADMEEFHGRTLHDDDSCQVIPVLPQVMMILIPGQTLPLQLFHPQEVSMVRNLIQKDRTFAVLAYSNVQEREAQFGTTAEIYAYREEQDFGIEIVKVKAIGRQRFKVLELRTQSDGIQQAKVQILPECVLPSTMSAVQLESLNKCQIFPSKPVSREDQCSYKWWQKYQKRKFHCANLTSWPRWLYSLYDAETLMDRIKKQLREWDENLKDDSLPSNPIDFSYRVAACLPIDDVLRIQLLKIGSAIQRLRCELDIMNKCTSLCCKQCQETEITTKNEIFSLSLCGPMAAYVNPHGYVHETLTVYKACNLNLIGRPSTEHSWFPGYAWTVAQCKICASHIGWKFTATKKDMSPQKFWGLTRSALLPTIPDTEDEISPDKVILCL
The species entered for a further assay is Homo sapiens. Briefly: Selectivity index, ratio of protac activity at CRBN/STAT5A in human SUDHL1 cells to protac activity at CRBN/STAT3 in human SUDHL1 cells. The class given is cell-based. Put shortly: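 SU-DHL-1 cells treated 18 h with compound at 0.01–10 μM, or controls at 10 μM. Immunoblotting used SDS–PAGE, PVDF transfer, 1 h block in 5% blocker/TBST, primary and secondary antibodies and chemiluminescence. Levels of other STAT family members compared with STAT3 to express degradation selectivity.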

Assay [3] addresses T1, Signal transducer and activator of transcription 4 (Homo sapiens, UniProt Q14765).
T1 sequence (Q14765 whole entry): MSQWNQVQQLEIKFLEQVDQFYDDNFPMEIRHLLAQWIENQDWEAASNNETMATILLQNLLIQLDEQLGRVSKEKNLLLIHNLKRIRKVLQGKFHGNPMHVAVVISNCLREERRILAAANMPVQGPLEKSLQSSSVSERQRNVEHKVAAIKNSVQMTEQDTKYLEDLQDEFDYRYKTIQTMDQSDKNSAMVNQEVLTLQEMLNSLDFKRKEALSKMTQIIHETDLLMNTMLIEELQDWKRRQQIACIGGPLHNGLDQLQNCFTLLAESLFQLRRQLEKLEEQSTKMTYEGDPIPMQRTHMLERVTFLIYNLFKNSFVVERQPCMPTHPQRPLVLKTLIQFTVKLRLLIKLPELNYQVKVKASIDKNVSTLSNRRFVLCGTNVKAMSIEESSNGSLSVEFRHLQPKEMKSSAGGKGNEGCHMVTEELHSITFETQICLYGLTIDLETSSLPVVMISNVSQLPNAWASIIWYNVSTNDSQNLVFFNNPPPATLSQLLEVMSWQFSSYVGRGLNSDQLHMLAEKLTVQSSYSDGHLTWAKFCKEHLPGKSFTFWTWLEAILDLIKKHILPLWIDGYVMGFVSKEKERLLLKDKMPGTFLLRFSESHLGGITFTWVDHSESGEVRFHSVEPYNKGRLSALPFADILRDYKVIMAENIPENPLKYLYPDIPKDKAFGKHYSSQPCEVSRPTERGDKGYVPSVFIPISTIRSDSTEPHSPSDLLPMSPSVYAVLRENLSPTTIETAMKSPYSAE
Briefly: Binding affinity to recombinant human His/SUMO-tagged STAT4 (133 to 705 residues) expressed in Escherichia coli Rosetta (DE3) incubated for 1 hr by fluorescence polarization assay.

A further assay relates to Mus musculus. As to the kind of experiment: In vivo degradation of STAT3 in CD1 mouse at 25 mg/kg, iv measured upto 48 hrs by Western blot analysis. The format is functional, organism-based. Put shortly: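 Female CD-1 mice given a single intravenous dose in 10% PEG400 + 90% PBS, or vehicle. Euthanized at set time points. Spleen harvested and lysates immunoblotted for STAT3.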

The source made the active and inactive calls. The calls are words filed in the database; no cut-off is given here.

Chain of Protein cereblon/Signal transducer and activator of transcription 5B (Homo sapiens) (P51692 whole entry, looked up): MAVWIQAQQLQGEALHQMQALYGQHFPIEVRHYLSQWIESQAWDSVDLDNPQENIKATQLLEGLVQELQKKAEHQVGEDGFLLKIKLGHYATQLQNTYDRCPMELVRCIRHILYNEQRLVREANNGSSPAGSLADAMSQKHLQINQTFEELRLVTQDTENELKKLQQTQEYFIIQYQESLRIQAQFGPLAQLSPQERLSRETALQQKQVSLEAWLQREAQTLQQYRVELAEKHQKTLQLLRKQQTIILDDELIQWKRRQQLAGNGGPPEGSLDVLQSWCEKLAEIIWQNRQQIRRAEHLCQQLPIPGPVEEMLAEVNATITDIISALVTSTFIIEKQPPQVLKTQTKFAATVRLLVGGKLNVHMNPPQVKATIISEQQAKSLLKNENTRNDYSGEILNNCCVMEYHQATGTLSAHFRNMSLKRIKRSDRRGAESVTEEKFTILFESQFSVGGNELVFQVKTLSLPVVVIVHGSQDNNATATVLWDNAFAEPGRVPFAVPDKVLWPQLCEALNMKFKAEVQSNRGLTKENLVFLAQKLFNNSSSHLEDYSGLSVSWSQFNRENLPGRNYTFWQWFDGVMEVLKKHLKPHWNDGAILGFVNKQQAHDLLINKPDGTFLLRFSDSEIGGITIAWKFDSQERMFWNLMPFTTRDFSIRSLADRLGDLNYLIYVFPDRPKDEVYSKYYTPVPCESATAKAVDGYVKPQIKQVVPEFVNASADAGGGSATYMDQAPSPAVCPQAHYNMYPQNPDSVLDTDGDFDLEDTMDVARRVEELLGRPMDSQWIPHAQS
Chain of Protein cereblon/Signal transducer and activator of transcription 5B (Homo sapiens) (Q96SW2 whole entry, looked up): as the sequence (Q96SW2 whole entry, looked up) above

`NC(=O)CC[C@H](NC(=O)[C@@H]1CC[C@@H]2CCN(C(=O)CCCCCC#Cc3cccc4c3CN(C3CCC(=O)NC3=O)C4=O)C[C@H](NC(=O)c3cc4cc(C(F)(F)P(=O)(O)O)ccc4[nH]3)C(=O)N21)C(=O)NC(c1ccccc1)c1ccccc1` (stereo not given in full): the outcome in assay [1] and in assay [2] was inactive. Besides, the Ratio in the assay listed under Homo sapiens is greater than 100. Moreover, in assay [3], the Kd was found to be 1000 nM. Also, in the assay with Mus musculus, the outcome was Active.

The term Kd denotes the free concentration of one partner at which half of the binding sites on the other are occupied at equilibrium, for simple one-to-one binding.
